Laboratory results taken from article PMC5025877 (Circulation research, 2014).
“Also recorded” adds a separate entry of the source.

Tests used:
Nox1 [1] = test: Nox1 phosphorylation in VSMCs, IP anti-p22phox / Western blot anti-STY; assay type: cell-based, rat; settings: for Nox1 phosphorylation on agonist treatment (other agonists): VSMC, Online Figure III, timing may be agonist dependent
In short: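 A7r5 rat aortic VSMCs in culture were stimulated with TNF-α, with or without PKC inhibitor pretreatment. Nox1 phosphorylation was detected by Western blotting with an anti-phospho-Ser/Thr/Tyr (anti-STY) antibody. n=3.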

Nox1 [2] = test: ROS production by CM-H2DCF fluorescence in VSMCs; assay type: cell-based, murine
In short: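 Cultured aortic VSMCs from C57Bl6/J (WT) and Nox1-/y mice were pretreated with the test compound (a PKC inhibitor), then stimulated with TNF-α. ROS were imaged by CM-H2DCF fluorescence, with nuclei counterstained with ToPro3.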

NADPH oxidase = assay type: cell-based, rat; settings: VSMC membrane fractions, lucigenin, RLU, n=5–15; for TNF-α-primed NADPH oxidase activity, effect of inhibitor: TNF-α pre-treatment
In short: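 Cultured rat (A7r5) aortic VSMCs were pretreated with the test compound (a PKC inhibitor) or with the flavoenzyme inhibitor DPI, then stimulated with TNF-α. NADPH oxidase activity was measured by lucigenin-enhanced chemiluminescence and reported as relative light units. n=5–15.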

VSMCs = test: VSMC migration to TNF-α; assay type: cell-based, murine
In short: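 Aortic VSMCs from WT C57Bl6/J and Nox1-/y mice were pretreated with the test compound (a PKC inhibitor), and their migration to TNF-α was counted. n=5–15.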

Nox1 [3] = test: superoxide in intact CosPhox cells with p47phox and NoxA1; assay type: cell-based; settings: TNF-α (10 ng/ml), PDGF-BB (10 ng/ml), AngII (10^-7 M), PMA (10^-6 M), RLU/sec, n=4
In short: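 Cos7 cells stably expressing p22phox (CosPhox) were transfected with p47phox, NoxA1, and either wild-type or T429A Nox1. Superoxide was read as luminescence (RLU/sec) in intact cells immediately after agonist addition. The unstimulated signal was subtracted from the agonist signal, and values were normalized to cell number.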

[4] = target: NoxA1 activation domain (AD); test: ITC binding of NoxA1 AD peptide with Nox1 peptides; settings: for Kd: read-out: Kd (affinity) for NoxA1 AD, n=3 independent experiments
[5] = circular dichroism of peptides; assay type: physicochemical; settings: negative dip below 200 nm, near-zero shoulders at longer wavelengths
human recombinant PKC-βI [6] = test: ITC in vitro kinase reaction of recombinant PKC-βI with Nox1 peptide; assay type: biochemical; settings: slow return to baseline after heat of dilution
human recombinant PKC-βI [7] = test: dot blot; assay type: biochemical; settings: anti-p-STY; total peptide by Ponceau staining
In short: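 Input and product of the in vitro PKC-βI kinase reaction on the Nox1 T429 peptide were dot-blotted and probed with anti-p-STY. Total peptide was measured by Ponceau staining. Signal was quantified as the ratio of p-STY to total peptide. A phosphorylated T429 peptide was included.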

NoxA1 = NoxA1 membrane recruitment in CosPhox cells; assay type: cell-based; settings: n=4
In short: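 CosPhox cells (Cos7 stably expressing p22phox, p47phox and p67phox) expressed p22phox, NoxA1, and either WT or T429A Nox1. After TNF-α treatment, membrane fractions were isolated and immunoblotted for NoxA1. Whole-cell lysates taken before membrane isolation were probed for GAPDH. n=4 independent experiments.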

p47^phox = test: p47phox membrane recruitment; assay type: cell-based; settings: WT versus T429A Nox1; Online Figure VIII
[8] = target: T1, phosphorylated Nox1 peptide (peptide containing phosphorylated Nox1 at T429); test: ITC
T1 chain: KLKTQKIYF

## COc1c(C[C@@H](C)OC(=O)Oc2ccc(O)cc2)c2c3c(C[C@@H](C)OC(=O)c4ccccc4)c(OC)c(=O)c4c(O)cc(OC)c(c5c(OC)cc(O)c(c1=O)c52)c43 [CalC, Calphostin C, reference compound]
Nox1 [1]; cultured A7r5 rat aortic VSMCs, TNF-α, n=3
  TNF-α-stimulated Nox1 phosphorylation, effect of pretreatment: inhibited
Nox1 [2]; WT murine VSMCs, TNF-α
  Nox1-dependent ROS production, effect of pretreatment: abrogated
NADPH oxidase
  TNF-α-primed NADPH oxidase activity, effect of inhibitor: completely abolished
VSMCs; WT murine VSMCs, n=5–15
  TNF-α-mediated migration, effect of pretreatment: blocked

## c1ccc2c(c1)[I+]c1ccccc1-2 [DPI]
NADPH oxidase
  TNF-α-primed NADPH oxidase activity, effect of inhibitor: completely abolished

## CCCCCCCCCCCCCC(=O)O[C@@H]1[C@@H](C)[C@@]2(O)[C@@H](C=C(CO)C[C@]3(O)C(=O)C(C)=C[C@@H]23)[C@@H]2C(C)(C)[C@]12OC(C)=O [PMA, phorbol myristate acetate, reference compound]
Nox1 [1]
  Nox1 phosphorylation on agonist treatment (other agonists): phosphorylation of VSMC Nox1 occurs
Nox1 [3]
  agonist-stimulated cellular superoxide, T429A Nox1: does not require phosphorylation of T429
  agonist-stimulated cellular superoxide, WT Nox1: increased

## KLKT*QKIYF [pNox1 peptide]
[4]
  Kd: 1500 ± 300 nM
[5]
  secondary structure by circular dichroism: unstructured; also recorded: characteristic random coil signals

## KLKTQKIYF [Nox1 peptide]
[4]
  interaction with NoxA1 (in words): no measurable interaction
  Kd: > 100000 nM
Human recombinant PKC-βI [6]
  phosphorylation by PKC-βI (heat of reaction): substrate for PKC-βI
Human recombinant PKC-βI [7]
  phosphorylation by PKC-βI, dot blot: confirms phosphorylation

## TNF-α
Nox1 [1]; cultured A7r5 rat aortic VSMCs, n=3
  Nox1 phosphorylation on agonist treatment: increased Nox1 phosphorylation
Nox1 [2]; WT versus Nox1^-/y VSMCs
  ROS production on TNF-α: robust ROS production in WT but not Nox1^-/y VSMCs
NADPH oxidase
  NADPH oxidase activity on TNF-α pre-treatment: primes NADPH oxidase activity
VSMCs; Nox1^-/y VSMCs compared
  VSMC migration to TNF-α: requires Nox1
Nox1 [3]
  agonist-stimulated cellular superoxide, T429A Nox1: markedly attenuated
  agonist-stimulated cellular superoxide, WT Nox1: increased
NoxA1; CosPhox cells with T429A Nox1
  NoxA1 membrane translocation following TNF-α, T429A Nox1: prevented
NoxA1; CosPhox cells with p22phox, p47phox, NoxA1, WT Nox1
  TNF-α-induced NoxA1 membrane recruitment, WT Nox1: recruitment of NoxA1 to the membrane
p47^phox
  p47phox membrane recruitment on TNF-α: WT but not T429A Nox1 caused a recruitment of p47^phox to the membrane

## angiotensin II (DRVYIHPF; Angiotensin-2; UniProt P01019 25-32, looked up) [AngII, reference compound]
Nox1 [3]
  agonist-stimulated cellular superoxide, T429A Nox1: markedly attenuated
  agonist-stimulated cellular superoxide, WT Nox1: increased

## EPVDFLGKAKVVASAIP (modifications not checked) [NoxA1 activation domain peptide]
[8]
  Kd: 1500 nM
  stoichiometry N: 0.86

B1: PDGF-BB: platelet-derived growth factor-BB (protein, UniProt P01127 82-190, looked up)
Platelet-derived growth …: SLGSLTIAEPAMIAECKTRTEVFEISRRLIDRTNANFLVWPPCVEVQRCSGCCNNRNVQCRPTQVQLRPVQVRKIEIVRKKPIFKKATVTLEDHLACKCETVAAARPVT
modifications: homodimer BB
Nox1 [1]
  Nox1 phosphorylation on agonist treatment (other agonists): phosphorylation of VSMC Nox1 occurs
Nox1 [3]
  agonist-stimulated cellular superoxide, T429A Nox1: markedly attenuated
  agonist-stimulated cellular superoxide, WT Nox1: increased
